ERa coact inh: blocks coactivator binding to human estrogen receptor alpha; P03372; TR-FRET ER-alpha LBD / SRC-1 peptide, estradiol-bound; inhibition, % at 25.6 µM; 86,000 tested, 1.7% active; in the data active = inhibition above about 50%;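 note: 0% = receptor plus peptide control and 100% = peptide only without receptor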
H69AR inhibit: blocks growth of human H69AR lung tumor cells; H69AR lung tumor viability, ATP luminescence, 72 h; active compounds read low; viability, % at 10 µM; 85,000 tested, 6% active;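 active = viability at or below 40%; inactive = viability above 40%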;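 note: multidrug resistant small cell line overexpressing MRP-1 efflux transporter; 100% = mean luminescence of untreated control wells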
ERa SRC1 pot: enhances coactivator binding to human estrogen receptor alpha; P03372; TR-FRET ERalpha-LBD/SRC-Cy5 coactivator binding, 2 h; 100 = basal binding, no effect; coactivator binding (% of control), % at 25.6 µM; 86,000 tested, 1.3% active; in the data active = activity above about 200%;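 note: binding measured in presence of low estradiol as agonist stimulus; 0% = peptide alone without receptor and 100% = receptor with peptide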
Fibroblast inh: blocks proliferation of human lung fibroblasts; LL 47 human lung fibroblast viability, ATP luminescence; active compounds read low; AID 719; viability, % at 10 µM; 85,000 tested, 1.1% active;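 active = viability at or below 50% in the single dose screen; inactive = viability above 50%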;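 note: compound exposure lasted 72 h before the ATP readout; 100% = median luminescence of untreated cell-only wells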
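Material: Human LL 47 lung fibroblast cells | Input: 1,150 cells/well | Buffer or medium: IMEM plus 15% FBS | Compound dosing: 0.1% DMSO in all compound wells | Times: Overnight cell rest, 72 h compound treatment at 37 °C | Signal: CellTiter-Glo luminescence measuring cellular ATP | Measure: % viability versus median cells-only luminescence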
HUVEC prolif 384: human endothelial cell proliferation inhibition; 86,000 tested, 1.1% active; HUVEC proliferation, CellTiter-Glo luminescence, 72 h; active compounds read low; viability, % at 10 µM (by protocol);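 active = viability at or below 30%; inactive = viability above 30%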;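 note: 100% = median luminescence of DMSO-only cell control wells on each plate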
ERb coact inh: blocks coactivator binding to human estrogen receptor beta; Q92731; TR-FRET ER-beta LBD / SRC1-Cy5 peptide binding; receptor agonist-loaded with 1 µM estradiol; inhibition, % at 25.6 µM; 86,000 tested, 1.3% active; AID 633;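 active = compounds whose percent inhibition of the receptor-coactivator binding signal exceeds about 50% in the single-dose screen, limit read from the data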;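 note: 0% = receptor plus peptide wells without compound and 100% = peptide-only wells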
Target sequence (Q92731 whole entry, looked up, the tested form may be a part): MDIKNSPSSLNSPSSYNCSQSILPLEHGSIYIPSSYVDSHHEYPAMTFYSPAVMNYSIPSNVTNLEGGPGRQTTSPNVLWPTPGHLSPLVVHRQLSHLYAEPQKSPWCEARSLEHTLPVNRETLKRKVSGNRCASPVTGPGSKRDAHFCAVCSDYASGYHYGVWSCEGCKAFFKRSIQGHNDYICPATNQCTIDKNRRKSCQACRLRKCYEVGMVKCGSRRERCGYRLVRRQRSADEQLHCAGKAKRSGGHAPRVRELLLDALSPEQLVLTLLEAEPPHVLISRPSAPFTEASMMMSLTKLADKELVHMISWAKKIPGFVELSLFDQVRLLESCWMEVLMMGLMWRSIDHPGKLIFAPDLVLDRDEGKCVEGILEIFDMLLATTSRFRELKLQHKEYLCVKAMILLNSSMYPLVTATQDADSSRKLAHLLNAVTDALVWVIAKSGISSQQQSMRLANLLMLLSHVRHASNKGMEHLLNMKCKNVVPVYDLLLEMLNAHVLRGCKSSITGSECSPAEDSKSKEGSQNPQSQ
Numbers without * were called inactive; nt = not tested or not shown; [ ] = another dose, or the depositor's remark. Hits are enriched below; roughly 9.2% of the tested compounds scored in any of these assays.

SMILES	ERa coact inh	H69AR inhibit	ERa SRC1 pot	Fibroblast inh	HUVEC prolif 384	ERb coact inh
CSc1nnc(N(CCC#N)CCC#N)s1	1	106	104	100	94	1
CCOC(=O)CSC1=C(C#N)C(=O)NC(c2ccc(OC)c(OC)c2)S1 (configuration not stated)	0	6.6*	113	77	73	-3
O=C(CSc1ncc(-c2ccc(F)cc2)[nH]1)N1CCCCC1	-2	29*	140	nt	102	-31
COc1cc(-c2nnc(Sc3ccc(C(F)(F)F)cc3[N+](=O)[O-])o2)cc(OC)c1OC	-6	1.0*	104	83	72	-10
CCCCN(C(=O)Nc1ccc(OCC)cc1)C1CCN(C(C)=O)CC1	4	98	116	106	106	-7
O=C(CSc1ncnc2c1oc1ccccc12)Nc1nc2ccccc2s1	42	13*	75	103	16*	18
CSc1ccccc1NC(=O)c1ccccc1N(Cc1ccccc1)S(C)(=O)=O	-4	97	107	90	99	59*
COc1cc(-c2nc(-c3ccc4c(c3)-c3ccccc3S4(=O)=O)c(-c3ccccc3)[nH]2)cc(OC)c1O	1	43	94	66	58	16
CCOC(=O)c1sc(=NC(=O)c2ccc(OC)c(OC)c2)n(C)c1C	-54	20*	429*[fluorescence artefact?]	97	77	29
O=c1[nH]c(N2CCCCC2)nc2c1CCCC2	6	93	121	101	104	-6
Cc1ccccc1-n1ncc2c([N+](=O)[O-])cc([N+](=O)[O-])cc21	11	25*	64	65	6.3*	-5
O=C(CSc1nc2ccccc2o1)Nc1nc2ccccc2s1	1	64	134	102	91	4
CCOc1cccc(N2C(=O)CC(NCc3ccc(S(N)(=O)=O)cc3)C2=O)c1 (configuration not stated)	3	92	96	100	91	10
Cc1ccc(OCCn2c(NC(=O)c3ccco3)nc3ccccc32)cc1	12	26*	119	56	55	7
O=C(CSc1ncc(-c2ccc(F)cc2)[nH]1)NCc1ccco1	8	89	122	94	93	19
CCOC(=O)N1CCC(NC(=O)c2cccn3c(=O)c4cc(Br)ccc4nc23)CC1	60*[fluorescence artefact?]	96	288*[fluorescence artefact?]	103	97	42
CC(=O)c1c(C)oc(C)c1CSCc1ccc(C(=O)O)o1	28	62	51	97	103	32
O=C(c1cccs1)n1nc(-c2ccc(Cl)cc2)nc1NCc1ccco1	2	77	105	98	95	-1
CCOC(=O)c1ccc2c(c1)nc(SCC(=O)c1cc3ccccc3o1)n2CC	1	59	138	91	90	1
CC(=O)Nc1ccc(S(=O)(=O)CCC(=O)O)cc1	-31	106	105	94	89	-29
CCOC(=O)c1c(C)nc(-c2ccccc2)nc1N	7	60	103	101	87	5
O=C1Nc2ccccc2SC(c2ccccc2)C1O (configuration not stated)	95*	95	15	93	92	88*
Cc1ccc2nc(SCCC(=O)O)cc(C)c2c1	-9	75	110	95	83	-8
CCOc1ccc(C(Nc2ccc(C)cc2)P2(=O)OCCC(C)O2)cc1 (configuration not stated)	-13	91	103	96	94	-9
COc1ccc(CC(=O)n2nc(-c3ccc(Cl)cc3)nc2NCc2ccco2)cc1	6	30*	94	81	75	-2
SMILES	ERa coact inh	H69AR inhibit	ERa SRC1 pot	Fibroblast inh	HUVEC prolif 384	ERb coact inh
CCc1nnc(NC(=O)CSc2ncnc3c2oc2ccccc23)s1	-18	100	238*[fluorescence artefact?]	103	105	16
Cc1cc(C)cc(OC(=O)CS(=O)c2ccc(C(F)(F)F)cc2[N+](=O)[O-])c1 (configuration not stated)	6	15*	106	84	64*	-2
C=CCN(c1ccc(C(=O)NCCc2ccccc2)cc1)S(C)(=O)=O	-2	86	115	104	108	-6
CCOC(=O)C1=C(c2ccccc2)N2CCN=C2S1	-10	79	424*[fluorescence artefact?]	103	101	-10
CCCn1c(NC(=O)c2ccc(Cl)c(S(=O)(=O)N3CCCC3)c2)nc2ccccc21	12	10.0*	178	56	41	5
OC(CN1CCN(c2cccc(C(F)(F)F)c2)CC1)c1c[nH]c2ccccc12 (configuration not stated)	-10	2.6*	111	58	67	-4
CCCn1c(NCCO)nc2ccccc21	2	104	125	97	99	2
O=C(CS(=O)c1ccc(C(F)(F)F)cc1[N+](=O)[O-])Oc1ccc(Cl)cc1 (configuration not stated)	-4	21*	86	88	58	10
CCCCOCCCNC(=O)CN1C(=O)c2ccccc2C1=O	-6	97	159	101	101	-1
CSc1ccccc1NC(=O)c1ccccc1N(C)S(C)(=O)=O	-1	94	104	99	107	-4
CCc1nnc(NC(=O)CSc2nnc(-c3ccccc3NC(=O)c3ccccc3)o2)s1	22	30*	285*[fluorescence artefact?]	59	87	31
CCOC(=O)CSc1nnc(-c2ccccc2NC(=O)c2ccccc2)o1	-3	88	125	93	86	2
O=C1C(N2CCOCC2)=C(n2nnc3ccccc32)C(=O)c2ccccc21	-19	1.4*	97	2.4*	2.2*	-14
C=CCNC(=O)CSc1nc2cc(C(=O)OCC)ccc2n1CC	5	26*	76	91	80	-6
O=S(=O)(N1CCCCC1)n1nnc2ccccc21	-8	101	89	90	98	-5
CCOC(=O)CSc1nnc(CSc2nc3sc4c(c3c(=O)[nH]2)CCCC4)n1-c1ccccc1	10	90	84	103	101	6
O=C(Nc1cccnc1)c1ccc(Oc2ccccc2)cc1	-6	95	128	11*	98	-8
CC(=O)CCS(=O)(=O)c1ccc(NC(C)=O)cc1	-14	0.2*	86	93	97	-5
O=C1c2ccccc2-c2c1cccc2C(=O)N1CCOCC1	-3	99	110	99	96	56*[fluorescence artefact?]
CC(=O)NNc1ccc(C(F)(F)F)cc1[N+](=O)[O-]	-4	93	96	102	96	8
CCNc1nc(NCC)nc(C(=O)NN)n1	-16	92	113	96	89	-8
CCCn1c(NC(=O)c2cccc(C)c2C)nc2ccccc21	-1	25*	92	56	53	-6
CC(=O)n1nc(-c2ccc(Cl)cc2)nc1NCc1ccco1	11	33*	112	74	57	1
